{
  "source": "ChEMBL document CHEMBL4359879",
  "about": "“Synthesis and evaluation of 2-carboxy indole derivatives as potent and selective anti-leukemic agents” (Eur J Med Chem, 2019)",
  "key": {"[1]": {"tested_on": "CCRF-CEM", "assay": "Antiproliferative activity against human CEM cells incubated for 48 hrs by MTT assay", "assay_type": "functional, cell-based", "in_short": "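Cells grown in RPMI-1640 with 10% FBS, penicillin/streptomycin, 37 °C, 5% CO2. After 48 h of exposure to a dilution series, MTT was added (0.5 mg/ml final) for 4 h. Formazan was dissolved overnight in acidic SDS (10% SDS, 0.01 mol/L HCl) and absorbance read at 570 and 620 nm. Survival was expressed relative to controls, and EC50 was fitted from dose-response curves.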"}, "[2]": {"tested_on": "HL-60", "assay": "Effect on human HL60 cells assessed as fold change in INSIG1 gene expression at 1.085 uM incubated for 6 hrs by microarray-based method", "assay_type": "functional", "in_short": "(§1)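 HL60 cells were treated in triplicate with 1.085 µM or vehicle for 6 h. Total RNA was extracted with on-column DNase treatment and profiled on expression arrays.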"}, "[3]": {"tested_on": "HL-60", "assay": "Effect on human HL60 cells assessed as fold change in ATP6AP1L gene expression at 1.085 uM incubated for 6 hrs by microarray-based method", "assay_type": "functional", "in_short": "as §1"}, "[4]": {"tested_on": "HL-60", "assay": "Effect on human HL60 cells assessed as fold change in MOB2 gene expression at 1.085 uM incubated for 6 hrs by microarray-based method", "assay_type": "functional", "in_short": "as §1"}, "[5]": {"tested_on": "HL-60", "assay": "Effect on human HL60 cells assessed as fold change in DSTYK gene expression at 1.085 uM incubated for 6 hrs by microarray-based method", "assay_type": "functional", "in_short": "as §1"}, "[6]": {"tested_on": "HL-60", "assay": "Effect on human HL60 cells assessed as fold change in C14orf180 gene expression at 1.085 uM incubated for 6 hrs by microarray-based method", "assay_type": "functional", "in_short": "as §1"}, "[7]": {"tested_on": "HL-60", "assay": "Effect on human HL60 cells assessed as fold change in MIR4658 gene expression at 1.085 uM incubated for 6 hrs by microarray-based method", "assay_type": "functional", "in_short": "as §1"}, "[8]": {"tested_on": "HL-60", "assay": "Effect on human HL60 cells assessed as fold change in NMNAT1 gene expression at 1.085 uM incubated for 6 hrs by microarray-based method", "assay_type": "functional", "in_short": "as §1"}, "[9]": {"tested_on": "HL-60", "assay": "Effect on human HL60 cells assessed as fold change in ITPR3 gene expression at 1.085 uM incubated for 6 hrs by microarray-based method", "assay_type": "functional", "in_short": "as §1"}, "[10]": {"tested_on": "HL-60", "assay": "Effect on human HL60 cells assessed as fold change in PNMT gene expression at 1.085 uM incubated for 6 hrs by microarray-based method", "assay_type": "functional", "in_short": "as §1"}, "[11]": {"tested_on": "HL-60", "assay": "Effect on human HL60 cells assessed as fold change in GPSM2 gene expression at 1.085 uM incubated for 6 hrs by microarray-based method", "assay_type": "functional", "in_short": "as §1"}, "[12]": {"tested_on": "HL-60", "assay": "Effect on human HL60 cells assessed as fold change in CEP44 gene expression at 1.085 uM incubated for 6 hrs by microarray-based method", "assay_type": "functional", "in_short": "as §1"}, "[13]": {"tested_on": "HL-60", "assay": "Effect on human HL60 cells assessed as fold change in SPATA31A1 gene expression at 1.085 uM incubated for 6 hrs by microarray-based method", "assay_type": "functional", "in_short": "as §1"}, "[14]": {"tested_on": "HL-60", "assay": "Effect on human HL60 cells assessed as fold change in CELF2 gene expression at 1.085 uM incubated for 6 hrs by microarray-based method", "assay_type": "functional", "in_short": "as §1"}, "[15]": {"tested_on": "HL-60", "assay": "Effect on human HL60 cells assessed as fold change in SPATA7 gene expression at 1.085 uM incubated for 6 hrs by microarray-based method", "assay_type": "functional", "in_short": "as §1"}, "[16]": {"tested_on": "HL-60", "assay": "Effect on human HL60 cells assessed as fold change in LSMEM1 gene expression at 1.085 uM incubated for 6 hrs by microarray-based method", "assay_type": "functional", "in_short": "as §1"}, "[17]": {"tested_on": "HL-60", "assay": "Effect on human HL60 cells assessed as fold change in MEIOC gene expression at 1.085 uM incubated for 6 hrs by microarray-based method", "assay_type": "functional", "in_short": "as §1"}, "[18]": {"tested_on": "HL-60", "assay": "Induction of cell cycle arrest in human HL60 cells assessed as accumulation of cells at G0/G1 phase at EC50 incubated for 12 hrs by PI staining based flow cytometric analysis (reference value: 56.3%)", "assay_type": "functional"}, "[19]": {"tested_on": "HL-60", "assay": "Induction of cell cycle arrest in human HL60 cells assessed as accumulation of cells at G0/G1 phase at EC50 incubated for 18 hrs by PI staining based flow cytometric analysis (reference value: 56.3%)", "assay_type": "functional"}, "[20]": {"tested_on": "CCRF-CEM", "assay": "Induction of apoptosis in human CEM cells at 300 nM incubated for 18 hrs by Annexin V-FITC/propidium iodide staining-based flow cytometric analysis", "assay_type": "functional, cell-based", "in_short": "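CEM, HL60 or RS4;11 cells (5×10^5) treated with 300 nM or vehicle for 18 h. Stained with FITC-Annexin V in binding buffer for 15 min at 37 °C, then PI (5 μg/mL) for 3 min. Analyzed by flow cytometry.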"}, "[21]": {"tested_on": "RS4-11", "assay": "Induction of apoptosis in human RS4:11 cells assessed as accumulation of cells at G1 phase at 300 nM incubated for 18 hrs in presence of PARP antibody by immunofluorescent staining based flow cytometric analysis relative to control", "assay_type": "functional", "in_short": "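RS4;11 cells treated with 300 nM or DMSO vehicle for 18 h, then pulsed with 10 μM BrdU for 1 h. Harvested cells immunostained for BrdU/PI (cell cycle), γH2AX (DNA damage) and PARP (apoptosis). Multicolor flow cytometry gated G1, sub-G2-like, G2/M and sub-G0/G1 populations.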"}, "[22]": {"tested_on": "HeLa", "assay": "Induction of cell cycle arrest in human HeLa cells assessed as formation of condensed chromosomes at 500 nM incubated for 18 hrs by DAPI staining based fluorescence microscopic method", "assay_type": "functional", "in_short": "(§2)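 HeLa cells (100,000/mL) cultured overnight on glass-bottom dishes, then exposed to 500 nM or 1 μM, or DMSO, for 18 h. Permeabilized (0.5% Triton X-100) and fixed (3.7% formaldehyde). Stained overnight at 4 °C with anti-β-tubulin, then Alexa Fluor 647 secondary for 1 h at room temperature, and DAPI 1 μg/mL for 10 min. Examined by fluorescence microscopy.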"}, "[23]": {"target": "Tubulin (Homo sapiens) (UniProt P68371+Q9H4B7+P0DPH7+P68366+Q13509+Q71U36+P04350+Q3ZCM7+P07437+P68363+Q9BQE3+Q6PEY2+Q13885+Q9BVA1+Q9BUF5)", "assay": "Induction of microtubule network depolymerization in human HeLa cells at 1 uM incubated for 18 hrs by DAPI staining based fluorescence microscopic method", "assay_type": "cell-based", "in_short": "as §2"}, "[24]": {"tested_on": "HL-60", "assay": "Induction of differentiation in human HL60 cells assessed as increase in CD11b positive cells incubated for 48 hrs by 7-AAD staining-based flow cytometric analysis", "assay_type": "functional, cell-based", "in_short": "(§3)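 Vitamin D3 at 100 nM and ATRA at 2 μM served as positive controls. Stained with APC anti-CD11b and PE anti-CD14 for 30 min at 4 °C, then 7-AAD.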"}, "[25]": {"tested_on": "HL-60", "assay": "Induction of differentiation in human HL60 cells assessed as increase in CD14 positive cells incubated for 48 hrs by 7-AAD staining-based flow cytometric analysis", "assay_type": "functional, cell-based", "in_short": "as §3"}, "[26]": {"tested_on": "T-cell", "assay": "Cytotoxicity against phytohemagglutinin and interleukin-2-stimulated T-lymphocytes (unknown origin) up to 100 uM after 48 hrs by MTT assay", "assay_type": "cell-based", "in_short": "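Post-ficoll lymphocytes from healthy donors were grown in RPMI-1640 with 10% FBS and stimulated overnight with phytohemagglutinin (25 µL/mL) plus IL-2 (50 U/mL). They were then exposed to decreasing concentrations for 48 h. Viability was measured by MTT (0.5 mg/ml final, 4 h), with SDS/HCl solubilization and absorbance at 570/620 nm, as survival relative to controls.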"}},
  "note": "The source made the active and inactive calls. The calls are words filed in the database; no cut-off is given here.",
  "data": [
    {"compound": "COC(=O)c1[nH]c2cc(OC)ccc2c1-c1ccc(C(F)(F)F)cc1", "values": [
      {"measurement": "EC50", "setting": "[1]", "value": 200, "unit": "nM"},
      {"measurement": "fold change (FC)", "setting": "[2]", "value": -1.64},
      {"measurement": "fold change (FC)", "setting": "[3]", "value": -1.53},
      {"measurement": "fold change (FC)", "setting": "[4]", "value": -1.79},
      {"measurement": "fold change (FC)", "setting": "[5]", "value": 1.61},
      {"measurement": "fold change (FC)", "setting": "[6]", "value": 1.56},
      {"measurement": "fold change (FC)", "setting": "[7]", "value": -1.72},
      {"measurement": "fold change (FC)", "setting": "[8]", "value": 1.5},
      {"measurement": "fold change (FC)", "setting": "[9]", "value": 1.57},
      {"measurement": "fold change (FC)", "setting": "[10]", "value": -1.53},
      {"measurement": "fold change (FC)", "setting": "[11]", "value": 1.62},
      {"measurement": "fold change (FC)", "setting": "[12]", "value": 1.76},
      {"measurement": "fold change (FC)", "setting": "[13]", "value": -1.61},
      {"measurement": "fold change (FC)", "setting": "[14]", "value": 1.56},
      {"measurement": "fold change (FC)", "setting": "[15]", "value": 1.56},
      {"measurement": "fold change (FC)", "setting": "[16]", "value": -1.69},
      {"measurement": "fold change (FC)", "setting": "[17]", "value": -1.63},
      {"measurement": "Activity", "setting": "[18]", "value": 20.8, "unit": "%"},
      {"measurement": "Activity", "setting": "[19]", "value": 10.6, "unit": "%"},
      {"measurement": "Activity", "setting": "[20]", "value": "Active"},
      {"measurement": "Activity", "setting": "[21]", "value": 7, "unit": "%"},
      {"measurement": "Activity", "setting": "[22]", "value": "Active"},
      {"measurement": "Activity", "setting": "[23]", "value": "Active"},
      {"measurement": "Activity", "setting": "[24]", "value": "Dose-dependent effect"},
      {"measurement": "Activity", "setting": "[25]", "value": "Dose-dependent effect"},
      {"measurement": "Activity", "setting": "[26]", "value": "Non-Toxic"}
    ]}
  ]
}
